Legend:
[1] = Ratio of drug level in human LNCAP cells xenografted in C.B.-17/Icr +/+ Jcl mouse to blood of C.B.-17/Icr +/+ Jcl mouse xenografted with human LNCAP and PC3 cells at 25.9 MBq, iv after 30 mins; format: ADME, organism-based; conditions: LNCAP tumour xenograft relative to blood
Procedure, shortened: (§1)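 Tumor-to-blood and tumor-to-muscle ratios were calculated from %ID/g values in ¹²⁵I-tracer biodistribution in LNCaP/PC-3 xenografted mice. Tail-vein dosing, n=4 per time point, sacrifice at 2 min, 30 min, 1, 3 or 6 h.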

Thyroid gland = experiment: Biodistribution in thyroid of C.B.-17/Icr +/+ Jcl mouse xenografted with human LNCAP and PC3 cells at 25.9 MBq, iv after 6 hrs; format: ADME, organism-based; conditions: in vivo
Procedure, shortened: (§2)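 Radioiodinated (¹²⁵I) tracer given by tail-vein injection to mice bearing LNCaP (left shoulder) and PC-3 (right shoulder) xenografts, 22–24 g, grown to about 5–10 mm. Groups of n=4 were decapitated at 2 min, 30 min, 1 h, 3 h or 6 h. Tissues were weighed and counted, and uptake was expressed as %ID/g (mean ± SD).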

PC-3 [2] = experiment: Biodistribution in PC3 cells in C.B.-17/Icr +/+ Jcl mouse xenografted with human LNCAP and PC3 cells at 25.9 MBq, iv after 30 mins; format: ADME, organism-based; conditions: in vivo, 0.5 h
Procedure, shortened: (§3)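 ¹²⁵I-labelled tracer given iv by tail vein to mice (22–24 g) bearing LNCaP (left shoulder) and PC-3 (right shoulder) xenografts of about 5–10 mm, grown from 1–5 × 10⁶ cells in 1:1 Matrigel. n=4 per time point; decapitated at 2 min, 30 min, 1, 3, 6 h. Tissues weighed and counted; uptake as %ID/g, mean ± SD.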

Nucleic Acid [3] = experiment: Ratio of drug level in human LNCAP cells to human PC3 cells xenografted in C.B.-17/Icr […] Jcl mouse at 25.9 MBq, iv after 30 mins; format: ADME, organism-based; conditions: in vivo, 0.5 h
[4] = Ratio of drug level in human LNCAP cells xenografted in C.B.-17/Icr +/+ Jcl mouse to blood of C.B.-17/Icr +/+ Jcl mouse xenografted with human LNCAP and PC3 cells at 25.9 MBq, iv after 3 hrs; format: ADME, organism-based; conditions: LNCAP tumour xenograft relative to blood; procedure, shortened: as §1
PC-3 [5] = experiment: Biodistribution in PC3 cells in C.B.-17/Icr +/+ Jcl mouse xenografted with human LNCAP and PC3 cells at 25.9 MBq, iv after 3 hrs; format: ADME, organism-based; conditions: in vivo; procedure, shortened: as §3
Intestine = experiment: Biodistribution in intestine of C.B.-17/Icr +/+ Jcl mouse xenografted with human LNCAP and PC3 cells at 25.9 MBq, iv after 30 mins; format: ADME, organism-based; conditions: in vivo, 0.5 h; procedure, shortened: as §3
Muscle tissue [6] = experiment: Biodistribution in muscle of C.B.-17/Icr +/+ Jcl mouse xenografted with human LNCAP and PC3 cells at 25.9 MBq, iv after 6 hrs; format: ADME, organism-based; conditions: in vivo; procedure, shortened: as §2
Spleen = experiment: Biodistribution in spleen of C.B.-17/Icr +/+ Jcl mouse xenografted with human LNCAP and PC3 cells at 25.9 MBq, iv after 6 hrs; format: ADME, organism-based; conditions: in vivo; procedure, shortened: as §2
[7] = Ratio of drug level in human LNCAP cells xenografted in C.B.-17/Icr +/+ Jcl mouse to blood of C.B.-17/Icr +/+ Jcl mouse xenografted with human LNCAP and PC3 cells at 25.9 MBq, iv after 1 hr; format: ADME, organism-based; conditions: LNCAP tumour xenograft relative to blood; procedure, shortened: as §1
Kidney = experiment: Biodistribution in kidney of C.B.-17/Icr +/+ Jcl mouse xenografted with human LNCAP and PC3 cells at 25.9 MBq, iv after 30 mins in presence of 2-PMPA; format: ADME, organism-based; conditions: in vivo, 0.5 h
Procedure, shortened: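 Blocking study: ¹²⁵I-labelled tracer coinjected iv by tail vein with 2-PMPA (50 mg/kg) in LNCaP/PC-3 xenograft-bearing mice (22–24 g). Mice decapitated 30 min after injection; tissues weighed and counted; uptake as %ID/g.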

[8] = Ratio of drug level in human PC3 cells xenografted in C.B.-17/Icr +/+ Jcl mouse to blood of C.B.-17/Icr +/+ Jcl mouse xenografted with human LNCAP and PC3 cells at 25.9 MBq, iv after 2 mins; format: ADME, organism-based; conditions: PC3 tumour xenograft relative to blood
Procedure, shortened: (§4)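 Mice (22–24 g) carried PC-3 (right shoulder) and LNCaP (left shoulder) tumors, raised by injecting 1–5 × 10⁶ cells in 1:1 PBS/Matrigel and used at about 5–10 mm diameter. [¹²⁵I]-tracer was given via the tail vein, n=4 per time point, and mice were decapitated at 2 min, 30 min, 1, 3 or 6 h. Tissues were weighed and γ-counted as %ID/g. Tumor/blood and tumor/muscle ratios were taken from %ID/g, mean ± SD.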

[9] = Ratio of drug level in human PC3 cells xenografted in C.B.-17/Icr +/+ Jcl mouse to blood of C.B.-17/Icr +/+ Jcl mouse xenografted with human LNCAP and PC3 cells at 25.9 MBq, iv after 3 hrs; format: ADME, organism-based; conditions: PC3 tumour xenograft relative to blood; procedure, shortened: as §4
Nucleic Acid [10] = experiment: Ratio of drug level in human LNCAP cells to human PC3 cells xenografted in C.B.-17/Icr […] Jcl mouse at 25.9 MBq, iv after 2 mins; format: ADME, organism-based; conditions: in vivo
Liver = experiment: Biodistribution in liver of C.B.-17/Icr […] Jcl mouse xenografted with human LNCAP and PC3 cells at 25.9 MBq, iv after 2 mins; format: ADME, organism-based; conditions: in vivo; procedure, shortened: as §3
[11] = Distribution coefficient, log D of the compound; format: physicochemical; conditions: octanol/water
Serum [12] = experiment: Drug degradation in C.B.-17/Icr +/+ Jcl mouse serum after 18 hrs; format: ADME, cell-free
Procedure, shortened: (§5)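 Serum came from heart blood of isoflurane-anesthetized male C.B.-17/Icr +/+ mice (20–22 g), centrifuged at 1,500 × g and stored at −80 °C. ¹²⁵I tracer was incubated in serum at 37 °C, then methanol was added. The sample was centrifuged at 5,000 × g, passed through a 0.45 μm filter, and analyzed by radio-HPLC for intact tracer versus degradation peaks.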

PC-3 [13] = experiment: Biodistribution in PC3 cells in C.B.-17/Icr +/+ Jcl mouse xenografted with human LNCAP and PC3 cells at 25.9 MBq, iv after 6 hrs; format: ADME, organism-based; conditions: in vivo; procedure, shortened: as §3
Muscle tissue [14] = experiment: Biodistribution in muscle of C.B.-17/Icr +/+ Jcl mouse xenografted with human LNCAP and PC3 cells at 25.9 MBq, iv after 3 hrs; format: ADME, organism-based; conditions: in vivo; procedure, shortened: as §2
Nucleic Acid [15] = experiment: Ratio of drug level in human LNCAP cells xenografted in C.B.-17/Icr +/+ Jcl mouse to muscle of C.B.-17/Icr +/+ Jcl mouse xenografted with human LNCAP and PC3 cells at 25.9 MBq, iv after 6 hrs; format: ADME, organism-based; conditions: in vivo; procedure, shortened: as §1
Stomach [16] = experiment: Biodistribution in stomach of C.B.-17/Icr +/+ Jcl mouse xenografted with human LNCAP and PC3 cells at 25.9 MBq, iv after 3 hrs; format: ADME, organism-based; conditions: in vivo; procedure, shortened: as §2
Heart = experiment: Biodistribution in heart of C.B.-17/Icr +/+ Jcl mouse xenografted with human LNCAP and PC3 cells at 25.9 MBq, iv after 30 mins; format: ADME, organism-based; conditions: in vivo, 0.5 h; procedure, shortened: as §3
Stomach [17] = experiment: Biodistribution in stomach of C.B.-17/Icr +/+ Jcl mouse xenografted with human LNCAP and PC3 cells at 25.9 MBq, iv after 2 mins; format: ADME, organism-based; conditions: in vivo; procedure, shortened: as §2
Serum [18] = experiment: Drug degradation in C.B.-17/Icr +/+ Jcl mouse serum after 6 hrs; format: ADME, cell-free; procedure, shortened: as §5

Kp at 0.5 h [1]: 7.2
Drug uptake (Thyroid gland): 0.02 %ID
Drug uptake (PC-3 [2]): 0.9 % ID/g
Ratio (Nucleic Acid [3]): 10.1
Kp at 3 h [4]: 13.8
Drug uptake (PC-3 [5]): 0.3 % ID/g
Drug uptake (Intestine): 11.2 % ID/g
Drug uptake (Muscle tissue [6]): 0.1 % ID/g
Drug uptake (Spleen): 9.7 % ID/g
Kp at 1 h [7]: 6.9
Drug uptake (Kidney): Not Active
Kp at 2 min [8]: 0.4
Kp at 3 h [9]: 0.4
Ratio (Nucleic Acid [10]): 1.5
Drug uptake (Liver): 22.5 % ID/g
logD [11]: -1.97
Stability (Serum [12]): Unstable
Drug uptake (PC-3 [13]): 0.2 % ID/g
Drug uptake (Muscle tissue [14]): 0.2 % ID/g
Ratio (Nucleic Acid [15]): 76.7
Drug uptake (Stomach [16]): 1 %ID
Drug uptake (Heart): 2.1 % ID/g
Drug uptake (Stomach [17]): 0.7 %ID/g
Stability (Serum [18]): Stable
Compound: O=C(O)CC[C@H](NC(=O)N[C@@H](CSC1CC(=O)N(CCCC[C@H](NC(=O)CNC(=O)c2cccc([125I])c2)C(=O)O)C1=O)C(=O)O)C(=O)O (some centres undefined)

From ChEMBL document CHEMBL2429791, “Preparation of asymmetric urea derivatives that target prostate-specific membrane antigen for SPECT imaging” (J Med Chem, 2013)
